In ChEMBL document CHEMBL4325910, “Design and synthesis of rosiglitazone-ferulic acid-nitric oxide donor trihybrids for improving glucose tolerance” (Eur J Med Chem, 2019):
Calls of active or inactive are those of the source. The rule behind the calls is not given here.

Legend:
[1] = Metabolic stability in human liver microsomes measured immediately after compound addition in presence of NADPH by HPLC analysis; assay type: ADME, Microsome; conditions: read-out: Stability
How it was run: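 Compound (100 mM DMSO stock) was added in triplicate to 0.1 M phosphate buffer pH 7.4 with 3.3 mM MgCl2 and human liver microsomes, then preincubated 5 min at 37 °C. NADPH (1.3 mM stock) was added and incubation continued 0, 0.5, 1, 2 or 6 h. Acetonitrile quench, then HPLC at 254 nm.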

[2] = Metabolic stability in simulated intestinal fluid at pH 6.8 measured after 6 hrs by HPLC analysis; assay type: ADME; conditions: read-out: Stability
How it was run: (§1)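 Gastric fluid was 1% pepsin in water, pH 1.5. Intestinal fluid was 1% trypsin with 0.68% KH2PO4, pH 6.8. Compound (100 mM DMSO stock) was diluted 1:1000 into each, in triplicate. Incubation was at 37 °C for 0, 2, 4, 6, 16 or 24 h. Acetonitrile (3 volumes) stopped it, then HPLC at 254 nm.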

Mus musculus [3] = assay: Antidiabetic activity in spontaneous db/db BKS.Cg-Dock7m +/+ Leprdb/J mouse assessed as decrease in fasting blood glucose level at 10 to 20 mg/kg, po administered as daily dose via gavage for 18 days measured on day 9 post last dose by glucometric analysis; assay type: functional, organism-based
How it was run: (§2)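 Male db/db mice (BKS.Cg-Dock7m +/+ Leprdb/J), 6 weeks old on purchase, randomized, n=8 per group. Dosed by gavage in 0.5% CMC-Na daily for 18 consecutive days. Vehicle-dosed db/db and C57BL/6 mice served as model and control. Fasting glucose was read by glucometer every three days. On day 12, after an overnight fast, 2 g/kg glucose was given orally. Blood glucose was read at 0–120 min and AUC calculated. Mean ± SEM.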

Platelet [4] = assay: Antiplatelet activity in platelet rich plasma (unknown origin) assessed as inhibition of arachidonic acid-induced platelet aggregation at 0.4 mM relative to control; assay type: functional
3T3-L1 [5] = assay: Inhibition of ROS production in TNF-alpha-induced insulin resistant mouse 3T3L1 cells at 3 to 10 uM after 48 hrs by DCFH-DA dye-based fluorescence assay; assay type: functional, cell-based
Platelet [6] = assay: Antiplatelet activity in platelet rich plasma (unknown origin) assessed as inhibition of arachidonic acid-induced platelet aggregation at 0.1 mM relative to control; assay type: functional
[7] = Metabolic stability in simulated intestinal fluid at pH 6.8 measured after 4 hrs by HPLC analysis; assay type: ADME; conditions: read-out: Stability; how it was run: as §1
[8] = Toxicity in ICR mouse assessed mouse mortality at 2000 mg/kg, po administered as single dose via gavage treated on day 1 and measured daily up to 14 days; assay type: organism-based; conditions: in vivo, 336 h
How it was run: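 Mice of both sexes, 7 weeks old, were randomized and given one oral gavage dose on day 1. Dose levels were 500, 1000, 2000, 3000, 4000 or 5000 mg/kg, or 2000, 4000 and 5000 mg/kg, with n = 10 per group. Behaviour, health and mortality were checked daily for 14 days, and total deaths were counted on day 14. LD50 was calculated with 95% confidence limits.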

Platelet [9] = assay: Antiplatelet activity in platelet rich plasma (unknown origin) assessed as inhibition of ADP-induced platelet aggregation at 1.6 mM relative to control; assay type: functional
Mus musculus [10] = assay: Effect on lipid metabolism in spontaneous db/db BKS.Cg-Dock7m +/+ Leprdb/J mouse assessed as decrease in serum triglyceride level at 27 umol/kg, po administered as daily dose via gavage for 18 days; assay type: functional, organism-based
How it was run: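 db/db mice were gavaged daily for 18 days in 0.5% CMC-Na (n=8 per group), with a vehicle model group. On day 19, blood was collected and serum prepared by centrifugation. Serum triglyceride and HDL were then measured.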

3T3-L1 [11] = assay: Induction of nitric oxide production in TNF-alpha-induced insulin resistant mouse 3T3L1 cells at 3 to 10 uM after 0.5 to 6 hrs in presence of nitric oxide scavenger C-PTIO by DAF-FM-2DA dye-based fluorescence assay; assay type: functional, cell-based
How it was run: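 Insulin-resistant 3T3-L1 adipocytes (TNF-α 4 ng/mL, 4 days) were treated for varying times, with or without 20 μM C-PTIO. Vehicle was DMSO 0.1% or NaOH 10 μM. Cells were washed in KRP, loaded with 10 μM DAF-FM-2DA in pH 7.4 PBS at 37 °C for 30 min, and read at Ex/Em 485/515 nm. Three experiments.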

[12] = Metabolic stability in simulated intestinal fluid at pH 6.8 measured after 24 hrs by HPLC analysis; assay type: ADME; conditions: read-out: Stability; how it was run: as §1
Mus musculus [13] = assay: Antidiabetic activity in spontaneous db/db BKS.Cg-Dock7m +/+ Leprdb/J mouse assessed as decrease in blood glucose AUC at 10 to 20 mg/kg, po administered as daily dose via gavage for 18 days measured on day 12 up to 120 mins post glucose challenge by oral glucose tolerance test; assay type: functional, organism-based; how it was run: as §2
[14] = Metabolic stability in simulated gastric fluid at pH 1.5 measured after 4 hrs by HPLC analysis; assay type: ADME; conditions: read-out: Stability; how it was run: as §1
3T3-L1 [15] = assay: Induction of nitric oxide mediated increase in insulin-stimulated 2-NBDG uptake in TNF-alpha-induced insulin resistant mouse 3T3L1 cells at 3 to 10 uM preincubated for 48 hrs followed by 2-NBDG addition measured after 30 mins in presence of nitric oxide scavenger C-PTIO by fluorescence assay; assay type: functional, cell-based
How it was run: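 Day-8 differentiated 3T3-L1 adipocytes received TNF-α (4 ng/mL) daily for 4 days. They were pretreated in triplicate for 48 h (C-PTIO 20 μM where indicated), then given 100 μM 2-NBDG at 37 °C for 30 min in the dark, with or without insulin. After KRP washes, fluorescence was read at Ex/Em 485/515 nm. Three experiments, mean ± SD.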

Platelet [16] = assay: Antiplatelet activity in platelet rich plasma (unknown origin) assessed as inhibition of ADP-induced platelet aggregation at 0.4 mM relative to control; assay type: functional
Platelet [17] = assay: Antiplatelet activity in platelet rich plasma (unknown origin) assessed as inhibition of arachidonic acid-induced platelet aggregation at 16 mM relative to control; assay type: functional
[18] = Metabolic stability in Sprague-Dawley rat plasma after 24 hrs by HPLC analysis
Mus musculus [19] = assay: Antidiabetic activity in spontaneous db/db BKS.Cg-Dock7m +/+ Leprdb/J mouse assessed as decrease in blood glucose AUC at 10 mg/kg, po administered as daily dose via gavage for 18 days measured on day 12 up to 120 mins post glucose challenge by oral glucose tolerance test; assay type: functional, organism-based; how it was run: as §2
Platelet [20] = assay: Antiplatelet activity in platelet rich plasma (unknown origin) assessed as inhibition of arachidonic acid-induced platelet aggregation at 1 mM relative to control; assay type: functional
Mus musculus [21] = assay: Cardioprotective activity in db/db BKS.Cg-Dock7m +/+ Leprdb/J mouse assessed as decrease in serum cTnI level at 27 umol/kg, po administered as daily dose via gavage for 18 days by ELISA; assay type: functional, organism-based
How it was run: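 db/db mice were gavaged daily for 18 days in 0.5% CMC-Na, with vehicle-treated model and C57BL/6 control groups. Tail vein blood was collected and serum TNF-α and cTnI measured by commercial ELISA kits. Six individual experiments, mean ± SD, one-way ANOVA.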

[22] = Toxicity in spontaneous db/db BKS.Cg-Dock7m +/+ Leprdb/J mouse assessed as reduction in serum hematocrit value at 27 umol/kg, po administered as daily dose via gavage treated for 18 days; assay type: organism-based; conditions: in vivo, 432 h

With CCN(CC)/[N+]([O-])=N/OCOC(=O)/C=C/c1ccc(OC(=O)OCN2C(=O)SC(Cc3ccc(OCCN(C)c4ccccn4)cc3)C2=O)c(OC)c1 (configuration not stated) as the compound, how does the remaining at 0 h [1] read?
Its remaining at 0 h is 100%.

What about the remaining at 6 h [2] of the same compound?
Its remaining at 6 h is 87.6%.

What about the Activity (Mus musculus [3]) of the same compound?
The Activity was “Active”.

What about the inhibition at 400 µM (Platelet [4]) of the same compound?
Its inhibition at 400 µM is 40.6%.

And the inhibition (3T3-L1 [5])?
Its inhibition is “Active”.

What about the inhibition at 100 µM (Platelet [6]) of the same compound?
The inhibition at 100 µM was 21.6%.

And the remaining at 4 h [7]?
Its remaining at 4 h is 96.9%.

And the Activity [8]?
The Activity was “Non-Toxic”.

And the inhibition at 1600 µM (Platelet [9])?
The inhibition at 1600 µM was 47%.

And the Activity (Mus musculus [10])?
Its Activity is “Active”.

And the Activity (3T3-L1 [11])?
Its Activity is “inactive”.

And the remaining at 24 h [12]?
The remaining at 24 h was 75.5%.

What about the Activity (Mus musculus [13]) of the same compound?
The Activity was “Active”.

And the remaining at 4 h [14]?
The remaining at 4 h was 97%.

And the Activity (3T3-L1 [15])?
The Activity was “inactive”.

And the inhibition at 400 µM (Platelet [16])?
The inhibition at 400 µM was 18.8%.

Which inhibition at 16000 µM (Platelet [17]) does the source give for CN(CCOc1ccc(CC2SC(=O)NC2=O)cc1)c1ccccn1 (configuration not stated) [ROSIGLITAZONE] here?
The inhibition at 16000 µM was 67.2%.

What about the Stability [18] of the same compound?
The Stability was 39%.

What about the Activity (Mus musculus [19]) of the same compound?
Its Activity is “Active”.

And the inhibition at 1000 µM (Platelet [20])?
Its inhibition at 1000 µM is 14.8%.

And the Activity (Mus musculus [21])?
Its Activity is “Active”.

And the Activity [22]?
The Activity was “Toxic”.
